In publication PMC2947195 (Biochemical Journal, 2010):
Positions count from the first letter of the chain named.

Experiments:
Type in all cases: cell-based
[1] = target: T1, S313A hRFC (Homo sapiens, UniProt P41440, S313A); assay: [3H]MTX transport kinetics
T1 sequence (P41440 1-591 S313A): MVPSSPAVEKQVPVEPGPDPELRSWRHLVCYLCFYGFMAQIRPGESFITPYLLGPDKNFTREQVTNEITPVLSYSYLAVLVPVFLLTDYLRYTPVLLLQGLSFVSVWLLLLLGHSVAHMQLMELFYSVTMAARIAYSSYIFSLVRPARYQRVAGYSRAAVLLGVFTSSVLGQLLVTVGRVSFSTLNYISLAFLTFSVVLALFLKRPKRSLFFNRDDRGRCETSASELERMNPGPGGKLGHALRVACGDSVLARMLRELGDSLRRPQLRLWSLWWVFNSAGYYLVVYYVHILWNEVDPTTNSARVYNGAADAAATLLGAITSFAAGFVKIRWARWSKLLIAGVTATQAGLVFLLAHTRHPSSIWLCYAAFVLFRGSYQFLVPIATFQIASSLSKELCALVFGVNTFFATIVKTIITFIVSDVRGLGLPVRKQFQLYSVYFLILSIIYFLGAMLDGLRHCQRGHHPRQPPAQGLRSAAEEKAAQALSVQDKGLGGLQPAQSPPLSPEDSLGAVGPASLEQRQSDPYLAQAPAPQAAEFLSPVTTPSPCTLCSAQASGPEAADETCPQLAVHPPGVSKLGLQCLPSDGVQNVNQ
In short: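 Human hRFC-null K500E (K562 subline) cells were electroporated (155 V, 1000 μF) with wt or Ser313-mutant hRFC. Stable clones were selected in soft agar with G418 (1 mg/ml). [3H]MTX uptake was measured over 180 s in HBSS at 37 °C in a shaking water bath and expressed as pmol/mg protein (Lowry). Kt and Vmax came from Lineweaver–Burk plots, with Vmax normalized to densitometric Western blot hRFC levels. Three experiments, means±S.E.M.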

[2] = target: T2, S313T hRFC (Homo sapiens, UniProt P41440, S313T); assay: [3H]MTX uptake in transiently transfected R5 HeLa cells; settings: 0.5 μM [3H]MTX, 2 min, 37 °C, normalized to hRFC protein on Western blots
T2 sequence (P41440 1-591 S313T): T1 sequence (P41440 1-591 S313A) with A313T

[3] = target: T3, S313C hRFC (Ser^313 replaced with cysteine) (Homo sapiens, UniProt P41440, S313C); assay: [3H]MTX uptake in transiently transfected R5 HeLa cells
T3 sequence (P41440 1-591 S313C): T1 sequence (P41440 1-591 S313A) with A313C
In short: (§1)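 Human R5 HeLa cells (transport-defective) were transiently transfected with Lipofectamine Plus, split at 24 h and assayed 24 h later. Uptake of 0.5 μM [3H]MTX ran for 2 min at 37 °C in HSM buffer (20 mM Hepes, 235 mM sucrose, pH 7.14 with MgO). Uptake was stopped with ice-cold PBS and cells solubilized in 0.5 M NaOH. Values in pmol/mg protein were normalized to HA-blot hRFC levels. Three experiments, means±S.E.M.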

[4] = target: T4, S313F hRFC (Ser^313 replaced with phenylalanine) (Homo sapiens, UniProt P41440, S313F); assay: as above
T4 sequence (P41440 1-591 S313F): T1 sequence (P41440 1-591 S313A) with A313F
In short: as §1

For `CN(Cc1cnc2nc(N)nc(N)c2n1)c1ccc(C(=O)N[C@@H](CCC(=O)O)C(=O)O)cc1` [MTX, methotrexate], the “Vmax (normalized)/Kt” value [1] was 0.18, the Kt ([1]; K500E stable transfectant, mean±S.E.M., n=3) was 2.26 ± 0.44 µM and the “Normalized Vmax” value ([1]; Vmax normalized to relative hRFC level on Western blots) was 0.41±0.03. For the same compound, the “[3H]MTX transport activity relative to wt hRFC” value [2] was ~ 8%, the MTX transport [3] was “abolished” and the MTX transport [4] was “abolished”.
